ChEMBL document CHEMBL3046730, “Broad-spectrum antimicrobial activity in vitro of the synthetic peptide D4E1” (J Agric Food Chem, 2001)
Active and inactive are the calls of the source. No cut-off for these calls is given here.

How the values were obtained:
Aspergillus flavus [1] = assay: Antifungal activity against Aspergillus flavus 70-GFP after 24 to 48 hr; assay type: functional, organism-based
Procedure, shortened: (§1)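 Conidia harvested in 1% PDB (pH 6.0), diluted to 10⁵/mL and germinated before exposure to peptide in 1% PDB. Four 50 µL aliquots plated on PDA and colonies counted after 24–48 h. Percent mortality vs untreated control fitted by dose–response to give IC50; MIC = complete inhibition; each fungus tested at least twice.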

Penicillium italicum = assay: Antifungal activity against Penicillium italicum SRRC 2352 after 24 to 48 hr; assay type: functional, organism-based
Procedure, shortened: (§2)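 Conidia diluted to 10⁴/mL (Fusarium) or 10⁵/mL and germinated 8 h at 30 °C (A. flavus, Fusarium, P. italicum) or overnight at 22 °C. Four 50 µL aliquots spread on PDA, colonies counted after 24–48 h at 30 or 22 °C. Percent mortality vs untreated control fitted by dose–response to give IC50; MIC = complete inhibition; two experiments.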

Rhizoctonia solani [2] = assay: Antifungal activity against Rhizoctonia solani SRRC 1443 assessed as appearance of extracellular material surrounding hyphae at 20 uM after 48 hr by microscopic analysis; assay type: functional, organism-based
Aspergillus flavus [3] = assay: Antifungal activity against Aspergillus flavus 70-GFP assessed as short germ tube at 25 uM after 8 hr by microscopic analysis relative to control; assay type: functional, organism-based
Procedure, shortened: (§3)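 A. flavus 70-GFP conidia (10⁶/mL) incubated 8 h at 30 °C with 0–25 µM peptide in 1% PDB. Germ tube and spore morphology examined by GFP fluorescence microscopy (excitation 480 nm, emission 530 nm). Repeated twice.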

[4] = system: Pseudomonas amygdali pv. tabaci; assay: Antibacterial activity against Pseudomonas syringae pv. tabaci after 24 to 48 hr; assay type: functional, organism-based
Aspergillus flavus [5] = assay: Antifungal activity against Aspergillus flavus 70-GFP assessed as reduction in spore germination at 25 uM after 8 hr by microscopic analysis relative to control; assay type: functional; design: scale not given: the % may be the effect or the level left
Procedure, shortened: (§4)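 Nongerminated A. flavus 70-GFP conidia (10⁶/mL) exposed to 0–25 µM peptide in 1% PDB, 8 h at 30 °C. Proportion of germinating conidia scored; GFP fluorescence microscopy (ex 480, em 530 nm). Experiment repeated twice; one-way ANOVA with Tukey separation.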

Aspergillus flavus [6] = assay: Antifungal activity against Aspergillus flavus 70-GFP assessed as vacuolization in spores at 12.5 uM after 8 hr by microscopic analysis relative to control; assay type: functional, organism-based; procedure, shortened: as §3
Verticillium dahliae = assay: Antifungal activity against Verticillium dahliae SRRC 1030 after 24 to 48 hr; assay type: functional, organism-based; procedure, shortened: as §2
Aspergillus flavus [7] = assay: Antifungal activity against Aspergillus flavus 70-GFP assessed as vacuolization in spores at 6 uM after 8 hr by microscopic analysis relative to control; assay type: functional, organism-based; procedure, shortened: as §3
Xanthomonas campestris = assay: Antibacterial activity against Xanthomonas citri subsp. malvacearum race 18 after 24 to 48 hr; assay type: functional, organism-based, Xanthomonas citri pv. malvacearum
Procedure, shortened: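 X. campestris pv. malvacearum race 18 grown overnight in nutrient broth at 28 °C, 225 rpm, then diluted to 10⁴ CFU/mL. Exposed to D4E1 for 60 min at 28 °C. Four aliquots plated on NB and colonies counted after 24–48 h at 28 °C. Percent mortality vs 0 µM control; IC50 from dose–response curve fit; MIC = complete inhibition; tested twice.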

Aspergillus flavus [8] = assay: Antifungal activity against Aspergillus flavus 70-GFP assessed as reduction in spore germination at 12.5 uM after 8 hr by microscopic analysis relative to control; assay type: functional, organism-based; procedure, shortened: as §4
Rhizoctonia solani [9] = assay: Antifungal activity against Rhizoctonia solani SRRC 1443 assessed as jagged hyphae at 20 uM after 48 hr by microscopic analysis; assay type: functional, organism-based
Fusarium oxysporum = assay: Antifungal activity against Fusarium oxysporum SRRC 187 after 24 to 48 hr; assay type: functional, organism-based; procedure, shortened: as §2
Rhizoctonia solani [10] = assay: Antifungal activity against Rhizoctonia solani SRRC 1443 assessed as thin hyphae at 20 uM after 48 hr by microscopic analysis; assay type: functional, organism-based
Phytophthora nicotianae = assay: Antifungal activity against Phytophthora parasitica after 48 hr by microplate assay; assay type: functional, organism-based
Procedure, shortened: (§5)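 Mycelia grown in 1% PDB 48 h at 28 °C, 90 rpm, blended, adjusted to ~10⁵ fragments/mL. Fragments incubated in 24-well plates with peptide at 2–40 µM final in 1% PDB, 2 mL total, 48 h at 90 rpm. MIC recorded as lowest concentration completely inhibiting growth; three replicate experiments.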

[11] = system: Globisporangium ultimum var. sporangiiferum; assay: Antifungal activity against Pythium ultimum var. sporangiiferum after 48 hr by microplate assay; assay type: functional, organism-based; procedure, shortened: as §5
Claviceps purpurea = assay: Antifungal activity against Claviceps purpurea SRRC 118 after 24 to 48 hr; assay type: functional, organism-based; procedure, shortened: as §2
Alternaria alternata = assay: Antifungal activity against Alternaria alternata SRRC 1107 after 24 to 48 hr; assay type: functional, organism-based; procedure, shortened: as §1
Rhizoctonia solani [12] = assay: Antifungal activity against Rhizoctonia solani SRRC 1443 after 48 hr by microplate assay; assay type: functional, organism-based; conditions: SRRC 1443, 48 h; procedure, shortened: as §5
Rhizoctonia solani [13] = assay: Antifungal activity against Rhizoctonia solani SRRC 1443 assessed as rough hyphae at 20 uM after 48 hr by microscopic analysis; assay type: functional, organism-based
Phytophthora cinnamomi = assay: Antifungal activity against Phytophthora cinnamomi after 48 hr by microplate assay; assay type: functional, organism-based; procedure, shortened: as §5
Fusarium verticillioides = assay: Antifungal activity against Fusarium verticillioides SRRC 1082 after 24 to 48 hr; assay type: functional, organism-based; procedure, shortened: as §2
Berkeleyomyces basicola = assay: Antifungal activity against Thielaviopsis basicola SRRC 1277 after 24 to 48 hr; assay type: functional, organism-based; procedure, shortened: as §2
Aspergillus flavus [14] = assay: Antifungal activity against Aspergillus flavus 70-GFP assessed as germ tube breakage at 12.5 uM after 8 hr by microscopic analysis relative to control; assay type: functional, organism-based; procedure, shortened: as §3
Aspergillus flavus [15] = assay: Antifungal activity against Aspergillus flavus 70-GFP assessed as thick germ tube at 25 uM after 8 hr by microscopic analysis relative to control; assay type: functional, organism-based; procedure, shortened: as §3
Aspergillus flavus [16] = assay: Antifungal activity against Aspergillus flavus 70-W after 24 to 48 hr; assay type: functional, organism-based; procedure, shortened: as §2
Fusarium graminearum = assay: Antifungal activity against Fusarium graminearum SRRC 1042 after 24 to 48 hr; assay type: functional, organism-based
Procedure, shortened: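 Conidia harvested in 1% PDB (pH 6.0), diluted to 10⁴ conidia/mL, pregerminated 8 h at 30 °C. Germinated conidia exposed to D4E1 in 1% PDB at 30 °C; four aliquots spread on PDA and colonies counted after 24–48 h at 30 °C. Percent mortality vs 0 µM control; IC50 from dose–response fit of two experiments; MIC = complete growth inhibition.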

Cercospora kikuchii = assay: Antifungal activity against Cercospora kikuchii SRRC 1078 after 24 to 48 hr; assay type: functional, organism-based; procedure, shortened: as §2
[17] = system: Colletotrichum destructivum; assay: Antifungal activity against Colletotrichum destructivum ATCC 42492 after 24 to 48 hr; assay type: functional, organism-based; procedure, shortened: as §2

**Q.** Which IC50 (Aspergillus flavus [1]) does the source give for H-FKLRAKIKVRLRAKIKL-OH here?
**A.** 11000 nM

**Q.** And the MIC (Aspergillus flavus [1])?
**A.** 25 µM

**Q.** What about the IC50 (Penicillium italicum) of the same substance?
**A.** 5920 nM

**Q.** And the MIC (Penicillium italicum)?
**A.** 25 µM

**Q.** What about the Activity (Rhizoctonia solani [2]) of the same substance?
**A.** Active

**Q.** And the Activity (Aspergillus flavus [3])?
**A.** Active

**Q.** What about the IC50 [4] of the same substance?
**A.** 520 nM

**Q.** What about the MIC [4] of the same substance?
**A.** 2.25 µM

**Q.** And the Activity (Aspergillus flavus [5])?
**A.** >75%

**Q.** And the Activity (Aspergillus flavus [6])?
**A.** Active

**Q.** And the IC50 (Verticillium dahliae)?
**A.** 600 nM

**Q.** And the MIC (Verticillium dahliae)?
**A.** 5.25 µM

**Q.** What about the Activity (Aspergillus flavus [7]) of the same substance?
**A.** Active

**Q.** What about the IC50 (Xanthomonas campestris) of the same substance?
**A.** 190 nM

**Q.** And the MIC (Xanthomonas campestris)?
**A.** 1.25 µM

**Q.** And the Activity (Aspergillus flavus [8])?
**A.** Active

**Q.** What about the Activity (Rhizoctonia solani [9]) of the same substance?
**A.** Active

**Q.** What about the IC50 (Fusarium oxysporum) of the same substance?
**A.** 2050 nM

**Q.** What about the MIC (Fusarium oxysporum) of the same substance?
**A.** 12.5 µM

**Q.** What about the Activity (Rhizoctonia solani [10]) of the same substance?
**A.** Active

**Q.** And the MIC (Phytophthora nicotianae)?
**A.** 4.67 µM

**Q.** And the MIC [11]?
**A.** 13.3 µM

**Q.** What about the IC50 (Claviceps purpurea) of the same substance?
**A.** 1600 nM

**Q.** What about the MIC (Claviceps purpurea) of the same substance?
**A.** 20 µM

**Q.** And the IC50 (Alternaria alternata)?
**A.** 12400 nM

**Q.** And the MIC (Alternaria alternata)?
**A.** 25 µM

**Q.** What about the MIC (Rhizoctonia solani [12]) of the same substance?
**A.** 26.7 µM

**Q.** And the Activity (Rhizoctonia solani [13])?
**A.** Active

**Q.** What about the MIC (Phytophthora cinnamomi) of the same substance?
**A.** 4.67 µM

**Q.** What about the IC50 (Fusarium verticillioides) of the same substance?
**A.** 880 nM

**Q.** What about the MIC (Fusarium verticillioides) of the same substance?
**A.** 12.5 µM

**Q.** What about the IC50 (Berkeleyomyces basicola) of the same substance?
**A.** 520 nM

**Q.** What about the MIC (Berkeleyomyces basicola) of the same substance?
**A.** 6 µM

**Q.** And the Activity (Aspergillus flavus [14])?
**A.** Active

**Q.** What about the Activity (Aspergillus flavus [15]) of the same substance?
**A.** Active

**Q.** What about the IC50 (Aspergillus flavus [16]) of the same substance?
**A.** 7750 nM

**Q.** And the MIC (Aspergillus flavus [16])?
**A.** 25 µM

**Q.** What about the IC50 (Fusarium graminearum) of the same substance?
**A.** 2100 nM

**Q.** And the MIC (Fusarium graminearum)?
**A.** 25 µM

**Q.** And the IC50 (Cercospora kikuchii)?
**A.** 8670 nM

**Q.** What about the MIC (Cercospora kikuchii) of the same substance?
**A.** 25 µM

**Q.** And the IC50 [17]?
**A.** 13000 nM

**Q.** And the MIC [17]?
**A.** 25 µM
